The IC50 is the concentration at which inhibition is half-maximal. A high value points to lower potency.

The values below come from ChEMBL document CHEMBL1144446, “Synthesis and Src kinase inhibitory activity of 2-phenyl- and 2-thienyl-7-phenylaminothieno[3,2-b]pyridine-6-carbonitriles” (J Med Chem, 2005).

The structures appear in SMILES notation.

Data set [1] has as its target Proto-oncogene tyrosine-protein kinase Src (Homo sapiens, UniProt P12931). The data set can be described thus: Inhibition of Src protein tyrosine kinase in LANCE format enzyme assay.
The nature of data set [2]: Plasma concentration upon oral dose at 50 mg/kg in mouse after 4 hours. The data set is classed as ADME, organism-based. Further details: dose 50 mg/kg, route oral. Put shortly: (§1)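 Nude mice received one oral dose of 50 mg/kg in a vehicle of 0.5% methylcellulose and 0.4% Tween 80. Plasma was sampled at 4 and 24 h and analyzed for the amount of parent compound remaining, reported in µg/mL.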

The nature of data set [3]: Plasma concentration upon oral dose at 50 mg/kg in mouse after 24 hours. Format: ADME, organism-based. Further details: dose 50 mg/kg, route oral. An outline of the steps: as §1
The subject of data set [4] is K562. The data set can be described thus: cells. The note with it: Homo sapiens.

Proto-oncogene tyrosine-protein kinase Src, sequence (P12931 2-536 limits assumed): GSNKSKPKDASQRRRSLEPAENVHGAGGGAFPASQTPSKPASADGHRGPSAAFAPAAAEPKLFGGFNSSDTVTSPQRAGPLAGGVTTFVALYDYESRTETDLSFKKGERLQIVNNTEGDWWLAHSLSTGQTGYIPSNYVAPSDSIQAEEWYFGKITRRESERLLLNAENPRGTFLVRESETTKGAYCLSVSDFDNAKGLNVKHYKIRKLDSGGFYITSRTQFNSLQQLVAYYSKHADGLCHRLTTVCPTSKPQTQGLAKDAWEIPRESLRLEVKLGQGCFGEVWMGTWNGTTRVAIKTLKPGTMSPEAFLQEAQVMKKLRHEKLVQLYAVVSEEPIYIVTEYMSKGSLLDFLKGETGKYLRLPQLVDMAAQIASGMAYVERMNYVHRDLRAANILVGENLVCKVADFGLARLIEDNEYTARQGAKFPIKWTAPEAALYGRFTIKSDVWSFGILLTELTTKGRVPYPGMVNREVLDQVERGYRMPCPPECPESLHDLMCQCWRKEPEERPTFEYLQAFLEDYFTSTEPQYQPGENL

On to `CCCCNCc1ccc(-c2cc3ncc(C#N)c(Nc4cc(OC)c(Cl)cc4Cl)c3s2)cc1`, for which it took 11 nM to reach half-maximal inhibition in data set [1] (IC50).

Compound `CN1CCN(Cc2ccc(-c3cc4ncc(C#N)c(Nc5ccc(Oc6ccccc6)cc5)c4s3)cc2)CC1` displayed a concentration for half-maximal inhibition (IC50) in data set [1] of 140 nM.

`COc1cc(Nc2c(C#N)cnc3cc(-c4ccc(CCN(C)C)cc4)sc23)c(Cl)cc1Cl` had a 50% inhibitory concentration (IC50) in data set [1] of 8.8 nM.

`COc1cc(Nc2c(C#N)cnc3cc(-c4csc(CN5CCN(C)CC5)c4)sc23)c(Cl)cc1Cl`: the concentration at 4 h in data set [2] is 1000 ng/mL. Further, the concentration at 24 h in data set [3] came to 320 ng/mL.

The compound `COc1cc(Nc2c(C#N)cnc3cc(-c4ccc(N(C)C)cc4)sc23)c(Cl)cc1Cl` returned a half-inhibitory concentration (IC50) in data set [1] of 110 nM.

Compound `COc1cc(Nc2c(C#N)cnc3cc(-c4ccc(C(=O)N(C)C)cc4)sc23)c(Cl)cc1Cl` gave a 50% inhibitory concentration (IC50) in data set [1] of 23 nM. This IC50 is about 4.8-fold lower than that of the compound before.

In data set [1], `CCOc1cc(Nc2c(C#N)cnc3cc(-c4ccc(CN5CCN(C)CC5)cc4)sc23)c(Cl)cc1Cl` showed an IC50 of 980 nM.

Turning to `CN(C)Cc1ccc(-c2cc3ncc(C#N)c(Nc4ccc(Cl)cc4Cl)c3s2)cc1`, half-maximal inhibition in data set [1] (IC50) was put at 53 nM.

Take `COc1cc(Nc2c(C#N)cnc3cc(-c4ccc(C(=O)N5CCN(C)CC5)cc4)sc23)c(Cl)cc1Cl`: the half-maximal inhibitory concentration (IC50) in data set [1] is 13 nM. For the same compound, in data set [2], the concentration at 4 h is 1600 ng/mL. Moreover, the concentration at 24 h in data set [3] came out at 59 ng/mL.

In data set [1], `CCN1CCN(Cc2ccc(-c3cc4ncc(C#N)c(Nc5cc(OC)c(Cl)cc5Cl)c4s3)cc2)CC1` registered an IC50 of 8.2 nM.

In data set [1], `COc1cc(Nc2c(C#N)cnc3cc(-c4ccsc4CN4CCN(C)CC4)sc23)c(Cl)cc1Cl` registered an IC50 of 420 nM.

Compound `COc1cc(Nc2c(C#N)cnc3cc(-c4ccc(CN5CCNCC5)cc4)sc23)c(Cl)cc1Cl` displayed a concentration for half-maximal inhibition (IC50) in data set [1] of 7.2 nM. Also, in data set [2], the concentration at 4 h came to 1100 ng/mL. In addition, the concentration at 24 h in data set [3] turned out to be 3 ng/mL.

For `COc1cc(Nc2c(C#N)cnc3cc(-c4ccc(CN5CCN(C)CC5)cc4)sc23)c(Cl)cc1Cl`, the concentration at 4 h in data set [2] amounted to 2200 ng/mL. Besides, in data set [3], the concentration at 24 h was determined as 400 ng/mL. For the same compound, the IC50 in data set [4] amounted to 32 nM.

Turning to `CCOc1cc(Nc2c(C#N)cnc3cc(-c4csc(CN5CCN(C)CC5)c4)sc23)c(Cl)cc1Cl`, half-maximal inhibition in data set [1] (IC50) was put at 1300 nM.

`CN1CCN(Cc2cc(-c3cc4ncc(C#N)c(Nc5ccc(Cl)cc5Cl)c4s3)cs2)CC1` had an IC50 in data set [1] of 67 nM.

On to `COc1cc(Nc2c(C#N)cnc3cc(-c4ccc(CN(C)C)cc4)sc23)c(Cl)cc1Cl`, for which the IC50 in data set [1] is 9.1 nM. The compound also had a concentration at 4 h in data set [2] of 200 ng/mL. In data set [3], this compound yielded a concentration at 24 h of 2 ng/mL.

With `COc1cc(Nc2c(C#N)cnc3cc(-c4ccc(CCN5CCN(C)CC5)cc4)sc23)c(Cl)cc1Cl`, in data set [1], the IC50 is 15 nM.

The compound `COc1cc(Nc2c(C#N)cnc3cc(-c4ccc(CN5CCSCC5)cc4)sc23)c(Cl)cc1Cl` returned a half-maximal inhibitory concentration (IC50) in data set [1] of 52 nM. This IC50 is about 3.5-fold higher than that of the compound before.

`COc1cc(Nc2c(C#N)cnc3cc(-c4ccc(CN5CCN(CCO)CC5)cc4)sc23)c(Cl)cc1Cl`: in data set [1], the half-inhibitory concentration (IC50) came out at 7.4 nM. Further, in data set [2], the concentration at 4 h worked out at 1700 ng/mL. In addition, the concentration at 24 h in data set [3] was 69 ng/mL.

The compound `COc1cc(Nc2c(C#N)cnc3cc(-c4ccc(CN5CCCCC5)cc4)sc23)c(Cl)cc1Cl` showed an IC50 in data set [1] of 17 nM.

Compound `COc1cc(Nc2c(C#N)cnc3cc(OCCCN4CCN(C)CC4)c(OC)cc23)c(Cl)cc1Cl` [BOSUTINIB] yielded an IC50 in data set [4] of 20 nM.
